Assay results: ChEMBL document CHEMBL1125117, “Substituted 1,3-dihydro-2H-pyrrolo[2,3-b]pyridin-2-ones as potential antiinflammatory agents” (1990)

How the values were obtained:
[1] = target: Cyclooxygenase (Homo sapiens) (UniProt P35354+P23219); experiment: In vitro inhibitory activity against Prostaglandin G/H synthase in human platelets; parameters: concentration or dose not given beside the values; conditions: concentration not given here
In short: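 Human platelets (2×10^5/mL) in HEPES buffer with 0.5 mM EGTA and 1.5 mM CaCl2, incubated 4 min with compound in DMSO vehicle. Then given [14C]arachidonic acid and A23187 ionophore for 5 min and stopped with methanol. HHT was measured by reverse-phase HPLC. Reported as % inhibition of HHT versus vehicle, at 15 μM.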

[2] = test system: Rattus norvegicus; experiment: In vivo inhibitory activity against cells in reverse passive Arthus reaction (RPAR) assay at dose 25 mg/kg in the pleural cavity of rats.; format: functional
In short: (§1)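 Male rats, five per group, dosed orally 1 h before iv BSA antigen (5 mg). Rabbit anti-BSA IgG (0.5 mg) given intrapleurally 30 min later. At 4 h, pleural exudate volume was measured and neutrophils counted (Coulter) after saline-EDTA lavage. Reported as % reduction in cells and fluid relative to control.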

[3] = test system: Rattus norvegicus; experiment: In vivo effect on prostaglandin and leukotriene mediated production in rat pleural cavity was assessed by the inhibition of fluid volume in 5-lipoxygenase/ cyclooxygenase at dose 25 mg/kg; format: functional; conditions: for inhibition in vivo at 25 mg/kg: Rattus norvegicus, Pleural cavity; for Inhibition: 25 mg/kg
In short: (§2)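 Rat reversed passive Arthus pleurisy, oral dosing 1 h before challenge. BSA given iv (5 mg), then rabbit anti-BSA IgG intrapleurally 30 min later. At 4 h, exudate was collected into indomethacin/NDGA and its volume recorded. Neutrophils were counted by Coulter counter. TXB2 and LTE4 in ethanol-extracted supernatant were measured by RIA with tritiated recovery spikes. Reported as % inhibition versus control.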

[4] = test system: Rattus norvegicus; experiment: In vivo inhibitory activity against fluid in reverse passive Arthus reaction (RPAR) assay at dose 25 mg/kg in the pleural cavity of rats.; format: functional; in short: as §1
[5] = test system: Rattus norvegicus; experiment: In vivo effect on prostaglandin and leukotriene mediated production in rat pleural cavity was assessed by the inhibition of cell influx in 5-lipoxygenase/ cyclooxygenase at dose 25 mg/kg; format: functional; in short: as §2
[6] = test system: Rattus norvegicus; experiment: In vivo effect on prostaglandin and leukotriene mediated production in rat pleural cavity was assessed by the inhibition of LTE4 in 5-lipoxygenase/ cyclooxygenase at dose 25 mg/kg; format: functional; in short: as §2
[7] = test system: Rattus norvegicus; experiment: In vivo effect on prostaglandin and leukotriene mediated production in rat pleural cavity was assessed by the inhibition of TxB2 in 5-lipoxygenase/ cyclooxygenase at dose 25 mg/kg
[8] = target: T1, Polyunsaturated fatty acid 5-lipoxygenase (Homo sapiens) (UniProt P09917); experiment: In vitro inhibitory activity against 5-lipoxygenase in human polymorphonuclear (PMN) cells; conditions: concentration not given here
T1 sequence (whole entry): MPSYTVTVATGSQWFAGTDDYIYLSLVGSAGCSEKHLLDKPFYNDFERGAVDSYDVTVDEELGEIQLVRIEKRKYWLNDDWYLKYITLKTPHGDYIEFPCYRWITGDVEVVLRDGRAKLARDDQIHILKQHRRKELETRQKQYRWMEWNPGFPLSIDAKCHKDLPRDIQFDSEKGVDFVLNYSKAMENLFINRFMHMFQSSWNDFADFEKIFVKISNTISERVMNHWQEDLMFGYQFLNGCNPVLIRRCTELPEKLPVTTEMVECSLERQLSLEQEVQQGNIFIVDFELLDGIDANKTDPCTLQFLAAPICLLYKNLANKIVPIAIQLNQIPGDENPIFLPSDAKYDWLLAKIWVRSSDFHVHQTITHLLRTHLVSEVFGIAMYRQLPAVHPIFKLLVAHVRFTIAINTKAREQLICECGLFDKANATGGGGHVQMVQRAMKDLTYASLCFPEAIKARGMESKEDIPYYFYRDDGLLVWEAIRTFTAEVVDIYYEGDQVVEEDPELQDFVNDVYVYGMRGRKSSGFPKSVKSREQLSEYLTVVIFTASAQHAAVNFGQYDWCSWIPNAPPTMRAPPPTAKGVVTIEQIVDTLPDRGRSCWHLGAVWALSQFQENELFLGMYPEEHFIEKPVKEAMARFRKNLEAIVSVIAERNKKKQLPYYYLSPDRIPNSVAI
In short: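 Human PMN neutrophils (2×10^7 cells/mL) in HEPES buffer with 1 mM CaCl2, preincubated 4 min with test compound in DMSO vehicle. Then stimulated with [14C]arachidonic acid plus calcium ionophore A23187 for 5 min and stopped with methanol. 5-HETE was quantitated by HPLC. Reported as % inhibition versus vehicle, tested at 15 μM.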

[9] = test system: Rattus norvegicus; experiment: In vivo antiinflammatory activity against edema formation in the noninjected(secondary) paw of the rat (before edema stimulation) at dose 25 mg/kg; format: functional
In short: (§3)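 Adjuvant arthritis in rats, prophylactic regimen. Oral dosing began 1 h before challenge and continued for 21 consecutive days. Heat-killed M. tuberculosis in paraffin oil (6 mg/mL), 0.1 mL injected into the left hind paw, with methylcellulose-treated controls. Both hind paw volumes measured by plethysmograph on day 21. Reported as % change relative to control.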

[10] = test system: Rattus norvegicus; experiment: In vivo antiinflammatory activity against edema formation in the injected(primary) paw of the rat(before edema stimulation) at dose 25 mg/kg; format: functional; in short: as §3
[11] = test system: Rattus norvegicus; experiment: In vivo effect on prostaglandin and leukotriene mediated production in rat pleural cavity was assessed by the inhibition of TXB2 in 5-lipoxygenase/ cyclooxygenase at dose 25 mg/kg; format: functional; in short: as §2
[12] = test system: Rattus norvegicus; experiment: In vivo antiinflammatory activity against edema formation in the noninjected(secondary) paw of the rat (after edema stimulation) at dose 2.0 mg/kg; format: functional
[13] = test system: Rattus norvegicus; experiment: In vivo effect on prostaglandin and leukotriene mediated production in rat pleural cavity was assessed by the inhibition of fluid volume in 5-lipoxygenase/ cyclooxygenase at dose 1.0 mg/kg; format: functional; in short: as §2
[14] = test system: Rattus norvegicus; experiment: In vivo antiinflammatory activity against edema formation in the noninjected(secondary) paw of the rat (before edema stimulation) at dose 2.0 mg/kg; format: functional; in short: as §3
[15] = test system: Rattus norvegicus; experiment: In vivo effect on prostaglandin and leukotriene mediated production in rat pleural cavity was assessed by the inhibition of cell influx in 5-lipoxygenase/ cyclooxygenase at dose 1.0 mg/kg; format: functional; in short: as §2
[16] = test system: Rattus norvegicus; experiment: In vivo antiinflammatory activity against edema formation in the noninjected(secondary) paw of the rat (after edema stimulation) at dose 25 mg/kg; format: functional
In short: (§4)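 Adjuvant arthritis in rats, therapeutic regimen. Heat-killed M. tuberculosis in paraffin oil (6 mg/mL), 0.1 mL injected into the left hind paw. Lesion allowed to develop 7 days before the first oral dose, with methylcellulose-treated controls. Paw volumes measured by plethysmograph, final reading on day 21. Reported as % change in paw volume relative to control.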

[17] = test system: Rattus norvegicus; experiment: In vivo antiinflammatory activity against edema formation in the injected(primary) paw of the rat(after edema stimulation) at dose 25 mg/kg; format: functional; in short: as §4

Compound	inhibition [8] [%]	inhibition in vivo at 25 mg/kg [2] [%]	inhibition in vivo at 25 mg/kg [4] [%]	also measured
CC1(C)C(=O)N(c2ccccc2Cl)c2ncccc21	0	14	3	
CC(C)N1C(=O)C(C)(C)c2cccnc21	6	34	14	
CC1(Cc2ccccc2)C(=O)N(c2ccccc2)c2ncccc21 (centres undefined)	17	9	0	
CC(C)(C(=O)[O-])c1cccnc1Nc1ccc(Cl)cc1.[Na+]	0			inhibition [1]: 28%; ED50 [2]: 11.3 mg/kg; inhibition in vivo at 25 mg/kg [3]: 71%; ED50 [4]: 9.6 mg/kg; inhibition in vivo at 25 mg/kg [9]: 34%; inhibition in vivo at 25 mg/kg [5]: 62%; inhibition in vivo at 25 mg/kg [10]: 14%; inhibition in vivo at 25 mg/kg [6]: 76%; TxB2 inhibition [7]: 81%
CC1(C)C(=O)Nc2ncccc21		46	38	
CN1C(=O)C(C)(C)c2cccnc21		69	53	Inhibition [3]: 53%; inhibition in vivo at 25 mg/kg [3]: 53%; inhibition in vivo at 25 mg/kg [5]: 69%; inhibition in vivo at 25 mg/kg [11]: 17%
CC1(C)C(=O)N(c2ccc(Cl)cc2)c2ccccc21		0	0	
COc1ccc2c(c1)c(CC(=O)O)c(C)n2C(=O)c1ccc(Cl)cc1 [INDOMETHACIN]				inhibition in vivo at 2 mg/kg [12]: 88%; inhibition in vivo at 1 mg/kg [13]: 24%; inhibition in vivo at 2 mg/kg [14]: 70%; inhibition in vivo at 1 mg/kg [15]: 48%
CSC1(C)C(=O)N(c2ccccc2)c2ncccc21 (centres undefined)	21	34	53	
Cc1c(Cl)cccc1N1C(=O)C(C)(C)c2cccnc21	7	14	0	
CC1(Sc2ccccc2)C(=O)N(c2ccccc2)c2ncccc21 (centres undefined)		0	0	
CC1(C)C(=O)N(Cc2ccccc2)c2ncccc21	2	12	12	
CC1C(=O)N(c2ccccc2)c2ncccc21 (centres undefined)	0	29	18	
CC1(C)C(=O)N(c2ccc(F)cc2F)c2ncccc21	7	61	19	
CCC1(C)C(=O)N(c2ccccc2)c2ncccc21 (centres undefined)	13	36	12	
CC1(C)C(=O)N(c2cc(Cl)cc(Cl)c2)c2ncccc21		49	33	
CC1(C)C(=O)N(c2cccc(C(F)(F)F)c2)c2ncccc21	34	35	10	
CCCCC1(C)C(=O)N(c2ccccc2)c2ncccc21 (centres undefined)	13	21	5	
CCC1(CC)C(=O)N(c2ccccc2)c2ncccc21	12	13	0	
CC1(F)C(=O)N(c2ccccc2)c2ncccc21 (centres undefined)	0	50	35	
COCCSC1(C)C(=O)N(c2ccccc2)c2ncccc21 (centres undefined)	0	26	23	

Further lines, with some results ahead:

inhibition [8] [%]	Compound	inhibition in vivo at 25 mg/kg [2] [%]	inhibition in vivo at 25 mg/kg [4] [%]	also measured
0	CC1(C)C(=O)N(c2ccc(Cl)c(Cl)c2)c2ncccc21	26	25	inhibition [1]: 0%; inhibition in vivo at 25 mg/kg [3]: 25%; inhibition in vivo at 25 mg/kg [5]: 26%; inhibition in vivo at 25 mg/kg [6]: 46%; TxB2 inhibition [7]: 44%
13	CC1(C)C(=O)N(c2ccc(S(C)(=O)=O)cc2)c2ncccc21	42	0	
11	CC1(C)C(=O)N(c2ccc(Br)cc2)c2ncccc21	46	55	
26	CC1(C)C(=O)N(Cc2ccc(Cl)cc2)c2ncccc21	6	0	
0	CC(C)c1ccc(N2C(=O)C(C)(C)c3cccnc32)cc1	29	6	
3	CC1(C)C(=O)N(c2cccc(Cl)c2)c2ncccc21	51	49	inhibition [1]: 0%; inhibition in vivo at 25 mg/kg [3]: 49%; inhibition in vivo at 25 mg/kg [9]: 31%; inhibition in vivo at 25 mg/kg [5]: 51%; inhibition in vivo at 25 mg/kg [10]: 0%; inhibition in vivo at 25 mg/kg [6]: 59%; TxB2 inhibition [7]: 62%
11	COc1ccc(N2C(=O)C(C)(C)c3cccnc32)cc1	63	42	inhibition in vivo at 25 mg/kg [9]: 0%; inhibition in vivo at 25 mg/kg [5]: 63%; inhibition in vivo at 25 mg/kg [10]: 0%; inhibition in vivo at 25 mg/kg [11]: 34%
11	C[S+]([O-])c1ccc(N2C(=O)C(C)(C)c3cccnc32)cc1 (centres undefined)	39	0	
13	CC1(C)C(=O)N(c2ccc(Cl)cc2)c2ncccc21			inhibition [1]: 47%; ED50 [2]: 4.5 mg/kg; Inhibition [3]: 83%; inhibition in vivo at 25 mg/kg [3]: 83%; ED50 [4]: 27.9 mg/kg; inhibition in vivo at 25 mg/kg [9]: 65%; inhibition in vivo at 25 mg/kg [16]: 54%; inhibition in vivo at 25 mg/kg [17]: 31%; inhibition in vivo at 25 mg/kg [5]: 73%; inhibition in vivo at 25 mg/kg [10]: 13%; inhibition in vivo at 25 mg/kg [11]: 78%
17	CC1(C)C(=S)N(c2ccc(Cl)cc2)c2ncccc21	41	42	
20	CC1(C)C(=O)N(c2ccc(Cl)cc2Cl)c2ncccc21	16	8	
23	CSc1ccc(N2C(=O)C(C)(C)c3cccnc32)cc1	29	37	
34	CC1(C)C(=O)N(c2ccc(Cl)cc2)c2ncc(Br)cc21	29	0	
